# Measured values: ChEMBL document CHEMBL1158078, “Integerrimides A and B, cyclic heptapeptides from the latex of Jatropha integerrima” (J Nat Prod, 2006)
# Calls of active or inactive are those of the source. The calls are words filed in the database; no cut-off is given here. Residues, ends and D or L forms follow the SMILES beside them.
# Legend:
# [1] = test system: Human alphaherpesvirus 1; test: Antiviral activity against HSV1 ATCC VR260 by colorimetry; type: functional, organism-based
# Outline: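 HSV-1 strain ATCC VR 260; colorimetric method; compounds tested at 50 μg/mL; acyclovir as positive control.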
# [2] = test system: Mycobacterium tuberculosis; test: Antimycobacterial activity
# [3] = test system: IPC-298; test: Cytotoxicity against human IPC298 cells assessed as apoptotic cell nuclei level at 50 uM after 2 days; type: functional, cell-based
# Outline: (§1)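 IPC-298 melanoma cells grown in DMEM/Ham's F12 with stabilized L-glutamine, 10% heat-inactivated FCS, penicillin/streptomycin. Plated at 100 000 cells per cm², cultured with or without compound (10 and 50 μM) for 2 days. Viable cells counted on phase-contrast digital pictures as cells per 0.36 mm². Debris and apoptotic nuclei judged by microscopy.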
# [4] = test system: Capan-2; test: Inhibition of cell migration of human Capan 2 cells at 50 uM after 20 h by scratch migration assay; conditions: Capan-2, 20 h
# [5] = test system: Candida albicans; test: Antimicrobial activity against Candida albicans ATCC 90028 at 50 ug/mL by tetrazolium/formazan assay; type: functional, organism-based
# Outline: (§2)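 Candida albicans ATCC 90028 tested by tetrazolium/formazan assay; compounds at 50 μg/mL.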
# [6] = test system: Plasmodium falciparum; test: Antimalarial activity against multidrug-resistant Plasmodium falciparum K1 at 10 ug/mL; type: functional, organism-based
# Outline: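 P. falciparum K1 maintained in continuous culture; in vitro activity quantified by microculture radioisotope technique; compounds tested at 10 μg/mL.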
# [7] = test system: IPC-298; test: Antiproliferative activity against human IPC298 cells assessed as cell density at 50 uM after 2 days; type: functional; outline: as §1
# [8] = species on record: Homo sapiens; test: Effect on cell viability of human Capan II cells assessed as cell morphology changes at 50 uM after 20 h
# [9] = species on record: Gallus gallus; test: Inhibition of neurite outgrowth in E7 chicken spinal cord neurons at 50 uM after 2 days; type: functional
# Outline: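 Spinal cord (anterior) from 7-day chicken embryos dissociated with trypsin/DNAseI at 37 °C for 20 min, washed in HEPES-buffered medium. 50 000 cells plated per 1 cm² on polylysine/fibronectin coating in HBM with 10% FCS at 37 °C, no CO₂. Cultured with or without compound (10 or 50 μM) for 2 days; neurites scored by phase-contrast microscopy.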
# [10] = species on record: Gallus gallus; test: Inhibition of blebbistatin-induced neurite outgrowth in chicken medulla neurons at 50 uM after 24 hrs; type: functional
# [11] = test system: Human alphaherpesvirus 1; test: Antiviral activity against HSV1 ATCC VR260 at 50 ug/mL by colorimetry; type: functional, organism-based
# Outline: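 Against HSV-1 strain ATCC VR 260, colorimetric method; compounds at 50 μg/mL; acyclovir as positive control.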
# [12] = Toxicity against E7 chicken spinal cord neurons assessed as effect on cell viability at 50 uM after 2 days; parameters: species or system Gallus gallus; conditions: 48 h
# [13] = Toxicity against chicken medulla neurons assessed as effect on cell viability at 50 uM after 24 hrs; parameters: species or system Gallus gallus
# [14] = test system: IPC-298; test: Cytotoxicity against human IPC298 cells assessed as cell debris level at 50 uM after 2 days; type: functional, cell-based; outline: as §1
# [15] = test system: Candida albicans; test: Antimicrobial activity against Candida albicans ATCC 90028 by tetrazolium/formazan assay; type: functional, organism-based; outline: as §2
compound,measurement,setting,value
Nc1nc2c(ncn2COCCO)c(=O)[nH]1 [ACYCLOVIR],IC50,[1],0.5 µg/mL
CO[C@H]1/C=C/O[C@@]2(C)Oc3c(C)c(O)c4c(O)c(c(/C=N/N5CCN(C)CC5)c(O)c4c3C2=O)NC(=O)/C(C)=C\C=C\[C@H](C)[C@H](O)[C@@H](C)[C@@H](O)[C@@H](C)[C@H](OC(C)=O)[C@@H]1C [RIFAMPIN],MIC,[2],0.0023 µg/mL
NNC(=O)c1ccncc1 [ISONIAZID],MIC,[2],0.1 µg/mL
CC(C)C[C@@H]1NC(=O)CNC(=O)[C@H](Cc2c[nH]c3ccccc23)NC(=O)[C@@H]2CCCN2C(=O)[C@H]([C@@H](C)O)NC(=O)[C@H](CC(C)C)NC(=O)[C@H](CC(C)C)NC1=O [INTEGERRIMIDE A] (cyclo(GLLLTPW)),Activity,[3],inactive
same,inhibition at 50 µM,[4],30%
same,Activity,[5],inactive
same,Activity,[6],inactive
same,Activity,[7],40%
same,Activity,[8],inactive
same,Activity,[9],Active
same,Activity,[10],Active
same,Activity,[11],inactive
same,Activity,[12],Non-toxic
same,Activity,[13],Non-toxic
same,Activity,[14],inactive
C[C@@H]1[C@H](O)[C@@H](C)/C=C/C=C/C=C/C=C/C=C/C=C/C=C/[C@H](O[C@@H]2O[C@H](C)[C@@H](O)[C@H](N)[C@@H]2O)C[C@@H]2O[C@](O)(C[C@@H](O)C[C@@H](O)[C@H](O)CC[C@@H](O)C[C@@H](O)CC(=O)O[C@H]1C)C[C@H](O)[C@H]2C(=O)O [AMPHOTERICIN B],IC50,[15],0.08 µg/mL
CC(C)C[C@@H]1NC(=O)[C@H](C)NC(=O)[C@H](Cc2c[nH]c3ccccc23)NC(=O)[C@@H]2CCCN2C(=O)[C@H](CO)NC(=O)[C@H](C(C)C)NC(=O)[C@H](CC(C)C)NC1=O [INTEGERRIMIDE B] (cyclo(ALLVSPW)),Activity,[3],inactive
same,inhibition at 50 µM,[4],20%
same,Activity,[5],inactive
same,Activity,[6],inactive
same,Activity,[7],40%
same,Activity,[8],inactive
same,Activity,[9],Active
same,Activity,[11],inactive
same,Activity,[12],Non-toxic
same,Activity,[13],Non-toxic
same,Activity,[14],inactive
NC[C@H]1O[C@H](O[C@H]2[C@H](O)[C@@H](O[C@H]3O[C@H](CO)[C@@H](O)[C@H](N)[C@H]3O)[C@H](N)C[C@@H]2N)[C@H](O)[C@@H](O)[C@@H]1O [KANAMYCIN],MIC,[2],2.5 µg/mL
